Experimental findings from ChEMBL document CHEMBL3526106, “Cytochrome P450 regulation by α-tocopherol in Pxr-null and PXR-humanized mice” (Drug Metab Dispos, 2013) are described below.

Structures are written as SMILES.

For data set [1], the system named is Mus musculus. As to the kind of experiment: Drug level in male wild type mouse treated with 500 mg/kg for 7 to 14 days dosed through vitamin E-deficient base diet by UPLC-ESI-QTOFMS method based metabolomics analysis. In kind it is ADME, organism-based. On the set-up: dose 500 mg/kg. Particulars: in vivo, po.
For data set [2], the system named is Mus musculus. Kind of data set: Drug level in male PXR null mouse treated with 500 mg/kg for 7 to 14 days dosed through vitamin E-deficient base diet by UPLC-ESI-QTOFMS method based metabolomics analysis. In kind it is ADME, organism-based. On the set-up: dose 500 mg/kg. Particulars: in vivo, po.
In data set [3] the test system is Mus musculus. As to the kind of experiment: Drug level in male PXR-humanized mouse treated with 500 mg/kg for 7 to 14 days dosed through vitamin E-deficient base diet by UPLC-ESI-QTOFMS method based metabolomics analysis. The class given is ADME, organism-based. On the set-up: dose 500 mg/kg. The conditions noted are these: in vivo, po.
For data set [4], the system named is Ugt2b34. As to the kind of experiment: Induction of Ugt2b34 gene expression in wild type mouse liver at 50 mg/kg dosed through gavage daily for 4 days by qPCR method. The class given is ADME, organism-based. On the set-up: dose 50 mg/kg. Particulars: po, read-out: FC. Background: Quantitative PCR measures a nucleic acid by following its amplification.
For data set [5], the system named is Cyp2c29. Kind of data set: Induction of Cyp2c29 gene expression in male PXR null mouse liver at 50 mg/kg dosed through gavage daily for 4 days by qPCR method. The conditions noted are these: po, read-out: FC.
In data set [6] the test system is Cyp2c55. Kind of data set: Induction of Cyp2c55 gene expression in wild type mouse liver at 50 mg/kg dosed through gavage daily for 4 days by qPCR method. The class given is ADME, organism-based. On the set-up: dose 50 mg/kg. Particulars: po, read-out: FC.
Data set [7] relates to Ugt1a1. Kind of data set: Induction of Ugt1a1 gene expression in wild type mouse liver at 50 mg/kg dosed through gavage daily for 4 days by qPCR method. In kind it is ADME, organism-based. On the set-up: dose 50 mg/kg. Particulars: po, read-out: FC.
Data set [8] concerns Mus musculus. As to the kind of experiment: Reduction in Ugt1a6b gene expression in PXR-humanized mouse liver at 10 mg/kg dosed through gavage daily for 4 days by qPCR method. The conditions noted are these: in vivo, po, 96 h.
Data set [9] concerns the target T1, PXR (Nuclear receptor subfamily 1 group I member 2) (Mus musculus, UniProt O54915).
T1 sequence (O54915 whole entry): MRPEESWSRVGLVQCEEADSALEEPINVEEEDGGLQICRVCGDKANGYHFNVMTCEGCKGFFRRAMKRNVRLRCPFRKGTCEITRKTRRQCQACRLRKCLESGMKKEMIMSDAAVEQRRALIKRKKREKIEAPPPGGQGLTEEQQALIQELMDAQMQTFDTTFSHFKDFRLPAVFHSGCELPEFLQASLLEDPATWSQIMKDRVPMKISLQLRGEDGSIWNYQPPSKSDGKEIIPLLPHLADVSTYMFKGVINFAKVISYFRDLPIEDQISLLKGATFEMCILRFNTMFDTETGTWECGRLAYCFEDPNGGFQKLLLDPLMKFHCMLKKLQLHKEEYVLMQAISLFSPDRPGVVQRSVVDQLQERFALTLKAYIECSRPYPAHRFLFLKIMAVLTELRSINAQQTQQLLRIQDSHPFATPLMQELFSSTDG
Kind of data set: Activation of mouse PXR expressed in human HepG2 cells at 10 uM after 24 hrs by firefly luciferase DR3 reporter gene assay. The class given is ADME, cell-based. Particulars: human HepG2 cells expressing mouse PXR, read-out: FC. Summed up:
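HepG2 cells grown in DMEM + 10% FBS were transfected with 10 ng mouse PXR, 100 ng DR3 firefly luciferase reporter and 2 ng Renilla pRL-SV40. Compound in DMSO was added 24 h after transfection and left for 24 h. Dual luciferase was then read, firefly normalized to Renilla per well, and expressed as fold over DMSO control.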

The subject of data set [10] is Cyp2b10. As to the kind of experiment: Induction of Cyp2b10 gene expression in wild type mouse liver at 50 mg/kg dosed through gavage daily for 4 days by qPCR method. On the set-up: dose 50 mg/kg. The class given is ADME, organism-based. Particulars: po, read-out: FC.
The subject of data set [11] is Ugt1a10. Kind of data set: Induction of Ugt1a10 gene expression in PXR null mouse liver at 50 mg/kg dosed through gavage daily for 4 days by qPCR method. The class given is ADME, organism-based. On the set-up: dose 50 mg/kg. Particulars: po, read-out: FC.
Data set [12] concerns Ugt2b5. As to the kind of experiment: Induction of Ugt2b5 gene expression in wild type mouse liver at 50 mg/kg dosed through gavage daily for 4 days by qPCR method. In kind it is ADME, organism-based. On the set-up: dose 50 mg/kg. The conditions noted are these: po, read-out: FC.
In data set [13] the test system is Cyp2c29. Kind of data set: Induction of Cyp2c29 gene expression in wild type mouse liver at 50 mg/kg dosed through gavage daily for 4 days by qPCR method. In kind it is ADME, organism-based. The conditions noted are these: po, read-out: FC. On the set-up: dose 50 mg/kg.
In data set [14] the test system is Cyp3a11. Kind of data set: Induction of Cyp3a11 gene expression in wild type mouse liver at 50 mg/kg dosed through gavage daily for 4 days by qPCR method. In kind it is ADME, organism-based. On the set-up: dose 50 mg/kg. Particulars: po, read-out: FC.
The subject of data set [15] is Mus musculus. As to the kind of experiment: Reduction in Ugt1a6a gene expression in PXR-humanized mouse liver at 10 mg/kg dosed through gavage daily for 4 days by qPCR method. Particulars: in vivo, po, 96 h.
The subject of data set [16] is Ugt1a9. Kind of data set: Induction of Ugt1a9 gene expression in wild type mouse liver at 50 mg/kg dosed through gavage daily for 4 days by qPCR method. In kind it is ADME, organism-based. On the set-up: dose 50 mg/kg. Particulars: po, read-out: FC.
The test system of data set [17] is Mus musculus. As to the kind of experiment: Reduction in Ugt1a6b gene expression in wild type mouse liver at 50 mg/kg dosed through gavage daily for 4 days by qPCR method. The class given is ADME, organism-based. On the set-up: dose 50 mg/kg. Particulars: in vivo, po, 96 h.
Data set [18] relates to Ugt1a10. As to the kind of experiment: Induction of Ugt1a10 gene expression in wild type mouse liver at 50 mg/kg dosed through gavage daily for 4 days by qPCR method. The class given is ADME, organism-based. On the set-up: dose 50 mg/kg. The conditions noted are these: po, read-out: FC.

For `CN1CC(=O)NC1=N` [CREATININE], the Drug metabolism result in data set [1], in [2] and in [3] was “metabolite_detected” each time.
On to `CC(=O)[C@H]1[C@H](C#N)C[C@H]2[C@@H]3CC=C4C[C@@H](O)CC[C@]4(C)[C@H]3CC[C@@]21C` [PREGNENOLONE CARBONITRILE], for which the fold induction at 96 h in [4] was found to be 3.2; in data set [5] it was 1.6; in [6], 303; in data set [7], 3.1; in data set [10], 160; in [11], 1.8. In addition, the fold induction at 96 h in data set [12] was 1.4; in [13], 9.2; in data set [14], 20.9; in [16], 9.4; in [18], 2.8. The results for the “fold change (FC)” value in [8], in [15] and in data set [17] were 1.8, 2 and 1.3, respectively. Moreover, the fold induction at 24 h, 10 µM in data set [9] came to 9.5.
